{"data": "Measurements collected from several papers", "observed": "cell growth or viability", "note": "Lines come from different studies, so protocols differ."}
{"SMILES": "O=c1cccccc1Sc1cccccc1=O", "cell line": "HepDES19", "assay": "MTS", "setting": "72 h", "CC50": "20.8 µM"}
{"SMILES": "N#Cc1cc(Cl)cc(Oc2ccc(Cl)cc2OCCn2cc(Cl)c(=O)[nH]c2=O)c1", "cell line": "MT2", "CC50": "31 µM"}
{"SMILES": "O=P(O)(O)c1cc2c(O)c(c1)Cc1cc(P(=O)(O)O)cc(c1O)Cc1cc(P(=O)(O)O)cc(c1O)Cc1cc(P(=O)(O)O)cc(c1O)Cc1cc(P(=O)(O)O)cc(c1O)Cc1cc(P(=O)(O)O)cc(c1O)Cc1cc(P(=O)(O)O)cc(c1O)Cc1cc(P(=O)(O)O)cc(c1O)C2", "cell line": "HEK293", "assay": "ATP luminescence", "setting": "24 h", "CC50": "747 µM"}
{"SMILES": "N=C(N)c1ccc(OCCCCCOc2ccc(C(=N)N)cc2)cc1", "cell line": "HEK293", "assay": "MTT", "setting": "24 h", "CC50": "82.9 µM"}
{"SMILES": "COC(=O)N[C@H](C(=O)N1CCC[C@H]1c1nc(-c2ccc(-c3ccc(-c4c[nH]c([C@@H]5CCCN5C(=O)[C@@H](NC(=O)OC)C(C)C)n4)cc3)cc2)c[nH]1)C(C)C", "cell line": "MT2", "setting": "5 days", "CC50": "90 µM"}
{"SMILES": "CC[C@H](C)[C@H](NC(=O)OCC1c2ccccc2-c2ccccc21)C(=O)Sc1cccccc1=O", "cell line": "HepDES19", "assay": "MTS", "setting": "72 h", "CC50": "42.6 µM"}
{"SMILES": "O[C@@H](c1cc(C(F)(F)F)nc2c(C(F)(F)F)cccc12)[C@H]1CCCCN1", "cell line": "HEK293", "assay": "MTT", "setting": "24 h", "CC50": "8.84 µM"}
{"SMILES": "C=C(C)c1ccccc(=O)c1O", "cell line": "HepDES19", "assay": "MTS", "setting": "72 h", "CC50": "53.5 µM"}
{"SMILES": "CC1c2cc(c(O)c(O)c2O)C(C)c2cc(c(O)c(O)c2O)C(C)c2cc(c(O)c(O)c2O)C(C)c2cc1c(O)c(O)c2O (centres unmarked)", "cell line": "HEK293", "assay": "MTT", "setting": "24 h", "CC50": "402 µM"}
{"SMILES": "Cc1nc(C(CN)NC(=O)C(=O)Nc2ccc3c(c2)OCO3)sc1CO (centres unmarked)", "cell line": "MT2", "assay": "MTS", "setting": "96 h", "CC50": "≥ 650 µM"}
{"SMILES": "CCOc1ccc(-c2nc(CNCCc3ccc(F)cc3)cs2)cc1", "cell line": "HEK293", "assay": "MTT", "setting": "24 h", "CC50": "39 µM"}
{"SMILES": "CC/C(=C(\\c1ccccc1)c1ccc(OCCN(C)C)cc1)c1ccccc1", "cell line": "HEK293", "assay": "resazurin", "setting": "20 h", "CC50": "9 µg/mL"}
{"SMILES": "NCCN(C(=O)c1ccc(Cl)cc1Cl)c1ccc(OCc2ccc(Cl)cc2)cc1", "cell line": "HEK293", "assay": "MTT", "setting": "24 h", "CC50": "7.96 µM"}
{"SMILES": "CC(C)c1cccc(=O)c(O)c1", "cell line": "HepDES19", "assay": "MTS", "setting": "72 h", "CC50": "66.4 µM"}
